# Experimental data reported in ChEMBL document CHEMBL2151018, “Bioassay-guided investigation of the Tanzanian plant Pyrenacantha kaurabassana for potential anti-HIV-active compounds” (J Nat Prod, 2012).
# Columns and labels:
# [1] = test system: Human immunodeficiency virus 1; test: Antiviral activity against CXCR4-tropic HIV1 NL4-3 infected in HEK293T cells assessed as inhibition of viral replication after 4 days by beta-galactosidase reporter gene assay; format: functional, organism-based; conditions: Human immunodeficiency virus 1, NL4-3, HEK-293T, 96 h
# Summary of the method: (§1)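 Measured in the proprietary deCIPhR cell-based system using fully replicative virus. Two HIV lab strains from molecular clones differing in coreceptor tropism were used: pNL4-3 (CXCR4 usage) and pNL-AD87 (CCR5 usage). IC50 is the 50% inhibitory concentration in the anti-HIV assay, expressed in μg/mL; IC90 was also determined.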
# [2] = test system: Human immunodeficiency virus 1; test: Antiviral activity against CCR5-tropic HIV1 NL-AD87 infected in HEK293T cells assessed as inhibition of viral replication after 4 days by beta-galactosidase reporter gene assay; format: functional, organism-based; conditions: Human immunodeficiency virus 1, NL-AD87, HEK-293T, 96 h; summary of the method: as §1
# [3] = (§2) Cytotoxicity against human HEK293T cells after 4 days by Alamar blue assay; format: cell-based, HEK-293T; conditions: HEK293T cells, read-out: TC50
# HEK-293T = test: as §2; format: cell-based; conditions: hek-293t, 96 h
# [4] = Selectivity index, ratio of TC50 for human HEK293T cells to IC50 for CXCR4-tropic HIV1 NL4-3 infected in HEK293T cells; format: toxicity, cell-based, HEK-293T; conditions: read-out: Selectivity Index
# [5] = Selectivity index, ratio of TC50 for human HEK293T cells to IC50 for CCR5-tropic HIV1 NL-AD87 infected in HEK293T cells; format: toxicity, cell-based, HEK-293T; conditions: read-out: Selectivity Index
# [6] = Selectivity index, ratio of TC50 for human HEK293T cells to IC90 for CXCR4-tropic HIV1 NL4-3 infected in HEK293T cells; format: toxicity, cell-based, HEK-293T; conditions: read-out: Selectivity Index
# [7] = Selectivity index, ratio of TC50 for human HEK293T cells to IC90 for CCR5-tropic HIV1 NL-AD87 infected in HEK293T cells; format: toxicity, cell-based, HEK-293T; conditions: read-out: Selectivity Index
IC50 [1] [µg/mL],IC90 [1] [µg/mL],IC50 [2] [µg/mL],IC90 [2] [µg/mL],Compound,CC50 at 96 h [3] [µg/mL],TC90 (HEK-293T) [µg/mL],selectivity ratio [4],selectivity ratio [5],selectivity ratio [6],selectivity ratio [7]
21,111,21,111,COc1cc2c(c(-c3cc(O)c4c(O)c5oc6c(C(=O)O)cc(C)cc6c(=O)c5c(O)c4c3OC)c1)CC(C)OC2=O (stereo not given),> 12.5,> 12.5,–,–,–,–
2,22,2,22,COc1cc2c(c(-c3cc(O)c4c(O)c5oc6c(C(=O)O)cc(C)cc6c(=O)c5c(OC)c4c3OC)c1)CC(C)OC2=O (stereo not given),31,154,15.5,15.5,7,7

Compound,IC50 [1] [µg/mL],IC90 [1] [µg/mL],IC50 [2] [µg/mL],IC90 [2] [µg/mL],CC50 at 96 h [3] [µg/mL],TC90 (HEK-293T) [µg/mL],selectivity ratio [4],selectivity ratio [5],selectivity ratio [6],selectivity ratio [7]
enfuvirtide,0.01,0.026,0.01,0.026,–,–,–,–,–,–
